Results on 25 compounds are retold here after ChEMBL document CHEMBL1155319, “Discovery of novel selective HER-2 sheddase inhibitors through optimization of P1 moiety” (Bioorg Med Chem Lett, 2009).

By IC50 is commonly meant the midpoint of a concentration-inhibition curve. The Papp is a coefficient for how fast a substance crosses the barrier. What is called half-life is the time in which the quantity being followed falls by half. Low readings indicate fast loss, high ones slow loss.

The target of series [1] is T1, Disintegrin and metalloproteinase domain-containing protein 10 (Homo sapiens, UniProt O14672).
T1 sequence (O14672 whole entry): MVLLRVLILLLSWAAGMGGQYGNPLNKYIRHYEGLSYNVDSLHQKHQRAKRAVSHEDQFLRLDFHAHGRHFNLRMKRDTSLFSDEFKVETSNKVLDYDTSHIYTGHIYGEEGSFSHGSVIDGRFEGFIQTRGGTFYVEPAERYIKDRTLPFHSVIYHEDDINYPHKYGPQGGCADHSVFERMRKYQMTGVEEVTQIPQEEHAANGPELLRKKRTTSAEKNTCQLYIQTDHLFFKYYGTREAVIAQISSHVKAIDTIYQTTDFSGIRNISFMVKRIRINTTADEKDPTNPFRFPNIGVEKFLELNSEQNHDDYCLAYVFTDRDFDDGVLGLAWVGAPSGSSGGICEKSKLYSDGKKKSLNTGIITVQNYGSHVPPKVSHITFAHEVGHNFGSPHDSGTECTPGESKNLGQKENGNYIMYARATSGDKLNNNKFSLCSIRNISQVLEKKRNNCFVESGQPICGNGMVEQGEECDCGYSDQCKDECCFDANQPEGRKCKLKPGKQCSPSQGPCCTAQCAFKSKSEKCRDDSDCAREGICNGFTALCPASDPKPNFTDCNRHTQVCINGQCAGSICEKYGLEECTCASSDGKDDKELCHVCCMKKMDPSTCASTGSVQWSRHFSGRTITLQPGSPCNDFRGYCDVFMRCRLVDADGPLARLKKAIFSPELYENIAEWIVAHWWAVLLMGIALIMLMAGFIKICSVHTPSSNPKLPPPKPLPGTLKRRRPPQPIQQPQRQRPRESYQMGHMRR
As to the kind of experiment: Inhibition of ADAM-10.

Series [2] concerns the target 72 kDa type IV collagenase (Homo sapiens, UniProt P08253). Put plainly: Inhibition of MMP-2.
The target of another series is T2, Interstitial collagenase (Homo sapiens, UniProt P03956).
T2 sequence (P03956 whole entry): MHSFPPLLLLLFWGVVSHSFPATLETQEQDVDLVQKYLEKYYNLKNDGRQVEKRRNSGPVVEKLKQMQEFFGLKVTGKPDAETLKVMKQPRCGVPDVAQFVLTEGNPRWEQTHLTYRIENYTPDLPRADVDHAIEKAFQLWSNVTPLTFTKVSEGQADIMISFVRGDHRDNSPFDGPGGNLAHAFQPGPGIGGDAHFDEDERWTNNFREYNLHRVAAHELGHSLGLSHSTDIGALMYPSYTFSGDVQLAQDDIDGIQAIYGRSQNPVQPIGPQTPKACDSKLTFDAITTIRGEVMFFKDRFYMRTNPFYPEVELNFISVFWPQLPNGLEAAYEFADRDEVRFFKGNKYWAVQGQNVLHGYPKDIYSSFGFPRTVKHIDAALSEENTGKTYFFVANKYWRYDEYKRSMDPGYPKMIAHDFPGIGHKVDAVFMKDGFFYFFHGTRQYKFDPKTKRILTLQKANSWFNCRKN
Put plainly: Inhibition of MMP-1.

A further series addresses Stromelysin-1 (Homo sapiens, UniProt P08254). As to the kind of experiment: Inhibition of MMP-3.
Series [3] has as its target Matrix metalloproteinase-9 (Homo sapiens, UniProt P14780). Put plainly: Inhibition of MMP-9.
Series [4] can be described thus: Permeability across human Caco-2 cells. Type of series: ADME, cell-based. For orientation: Caco-2 cells form a polarised layer with tight junctions and transporters.
Series [5] can be described thus: Clearance in human microsome. Type of series: ADME. To be noted: microsomes. Put shortly: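 Clearance projected from incubation with human microsomes and expressed in L/h/kg.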
In the next series the test system is Mus musculus. Put plainly: AUC in mouse at 5 mg/kg, po. Details: dose 5 mg/kg, route oral. It is filed as ADME, organism-based, Plasma. Conditions: in vivo. Put shortly:
(§1)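 Oral dose of 5 mg/kg, given as a suspension.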

Series [6] is described as follows: Half life in mouse at 5 mg/kg, po. To be noted: in vivo. The arrangement: dose 5 mg/kg, route oral. It is filed as ADME, organism-based. The method in brief: as §1

The structures appear in SMILES notation. A value given as a limit tells only on which side of the number the result lay.

Sequence of Stromelysin-1 (P08254 whole entry): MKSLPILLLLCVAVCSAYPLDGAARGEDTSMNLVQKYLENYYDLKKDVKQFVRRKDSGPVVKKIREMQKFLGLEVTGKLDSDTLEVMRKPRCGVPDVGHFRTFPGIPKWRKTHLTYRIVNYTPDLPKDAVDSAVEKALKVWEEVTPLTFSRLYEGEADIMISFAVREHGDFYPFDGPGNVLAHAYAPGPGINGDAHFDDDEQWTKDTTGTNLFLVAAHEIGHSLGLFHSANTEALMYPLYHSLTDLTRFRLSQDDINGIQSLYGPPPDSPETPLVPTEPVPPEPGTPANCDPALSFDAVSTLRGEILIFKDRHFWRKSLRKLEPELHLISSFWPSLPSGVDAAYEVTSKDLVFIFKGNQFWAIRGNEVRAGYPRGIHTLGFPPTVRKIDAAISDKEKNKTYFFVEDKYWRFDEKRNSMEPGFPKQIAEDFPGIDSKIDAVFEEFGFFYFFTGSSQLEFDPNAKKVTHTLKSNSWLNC
Sequence of Matrix metalloproteinase-9 (P14780 whole entry): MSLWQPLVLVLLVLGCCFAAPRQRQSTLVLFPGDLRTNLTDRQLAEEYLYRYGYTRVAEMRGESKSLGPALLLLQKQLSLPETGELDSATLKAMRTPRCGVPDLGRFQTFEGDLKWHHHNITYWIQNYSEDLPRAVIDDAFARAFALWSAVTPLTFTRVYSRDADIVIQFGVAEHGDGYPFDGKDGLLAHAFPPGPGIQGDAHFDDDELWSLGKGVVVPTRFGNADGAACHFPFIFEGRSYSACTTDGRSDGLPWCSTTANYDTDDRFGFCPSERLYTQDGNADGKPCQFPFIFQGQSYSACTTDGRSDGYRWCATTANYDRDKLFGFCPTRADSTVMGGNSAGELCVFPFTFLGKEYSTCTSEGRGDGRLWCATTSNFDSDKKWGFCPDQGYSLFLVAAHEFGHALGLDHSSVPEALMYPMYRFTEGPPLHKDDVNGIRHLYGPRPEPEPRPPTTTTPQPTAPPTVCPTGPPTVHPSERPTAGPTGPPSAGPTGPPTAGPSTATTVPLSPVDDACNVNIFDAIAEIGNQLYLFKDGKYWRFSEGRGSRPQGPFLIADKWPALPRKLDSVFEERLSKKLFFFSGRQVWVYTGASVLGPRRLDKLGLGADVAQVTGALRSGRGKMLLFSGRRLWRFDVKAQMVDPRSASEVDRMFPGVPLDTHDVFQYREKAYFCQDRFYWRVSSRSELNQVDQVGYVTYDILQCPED
Sequence of 72 kDa type IV collagenase (P08253 whole entry): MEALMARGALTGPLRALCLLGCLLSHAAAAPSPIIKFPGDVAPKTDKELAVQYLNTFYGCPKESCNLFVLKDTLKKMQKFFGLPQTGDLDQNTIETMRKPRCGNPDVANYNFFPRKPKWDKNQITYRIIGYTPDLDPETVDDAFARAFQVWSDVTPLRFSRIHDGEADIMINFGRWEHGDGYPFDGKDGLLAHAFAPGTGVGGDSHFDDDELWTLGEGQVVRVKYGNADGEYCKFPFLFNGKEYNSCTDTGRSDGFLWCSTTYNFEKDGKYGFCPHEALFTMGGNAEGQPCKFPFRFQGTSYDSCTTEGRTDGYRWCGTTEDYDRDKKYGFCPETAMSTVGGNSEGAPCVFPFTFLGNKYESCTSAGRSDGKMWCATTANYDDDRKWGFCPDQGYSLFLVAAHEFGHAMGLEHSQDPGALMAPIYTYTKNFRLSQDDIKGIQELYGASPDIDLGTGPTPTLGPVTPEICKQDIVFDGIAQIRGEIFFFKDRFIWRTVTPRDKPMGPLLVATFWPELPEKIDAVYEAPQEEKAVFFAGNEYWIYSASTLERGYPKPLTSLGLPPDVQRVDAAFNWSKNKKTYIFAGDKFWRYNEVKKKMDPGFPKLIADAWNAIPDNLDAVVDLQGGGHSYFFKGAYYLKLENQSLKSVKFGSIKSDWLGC

With `O=C(NO)[C@H]1CC(OC(=O)N2CCCC2)CN[C@@H]1C(=O)N1CC=C(c2ccccc2)CC1` (some centres undefined), the IC50 was 9 nM in [1]; 102 nM in series [2]; greater than 5000 nM on Interstitial collagenase; greater than 5000 nM at Stromelysin-1; 498 nM in series [3].

Consider `O=C(NO)[C@H]1CC(OC(=O)N2CCCC2)CN[C@@H]1C(=O)N1Cc2ccccc2C1` (some centres undefined), for which the IC50 in series [1] was 186 nM; in [2], greater than 2000 nM; against Interstitial collagenase, 2500 nM; against Stromelysin-1 it was greater than 5000 nM; in [3] it was greater than 5000 nM.

`CN1C[C@@H](OC(=O)N2CCC(F)(F)C2)C[C@H](C(=O)NO)[C@H]1C(=O)N1CCN(c2ccccc2)CC1`: the half-maximal inhibitory concentration (IC50) is 125 nM in series [1] and greater than 2000 nM in series [2].

Take `O=C(NO)[C@H]1CC(CC(=O)N2CCCC2)CN[C@@H]1C(=O)N1CC[C@H](c2ccccc2)C1` (some centres undefined): the IC50 in series [1] was found to be 14 nM; in [2] it was 365 nM.

For the compound `CN(C)C(=O)O[C@H]1C[C@H](C(=O)NO)[C@@H](C(=O)N2CCN(c3ccccc3)CC2)N(C)C1`, the half-inhibitory concentration (IC50) in [1] was 58 nM; in series [2], 730 nM; against Interstitial collagenase, greater than 5000 nM; against Stromelysin-1 it was greater than 5000 nM; in series [3], greater than 5000 nM.

Regarding `CN(C(=O)c1ccccc1)C1CN[C@H](C(=O)N2CC=C(c3ccccc3)CC2)[C@@H](C(=O)NO)C1` (some centres undefined), the half-maximal inhibitory concentration (IC50) in series [1] and in [2] was 12 nM throughout.

Regarding `CN1C[C@@H](OC(=O)N2CCCC2)C[C@H](C(=O)NO)[C@H]1C(=O)N1CCN(c2ccccc2)CC1`, the IC50 in series [1] was 18 nM; in series [2], 471 nM; on Interstitial collagenase, greater than 5000 nM; against Stromelysin-1, greater than 5000 nM; in [3], greater than 5000 nM.

As for `CN1C[C@@H](OC(=O)N2CCCCCC2)C[C@H](C(=O)NO)[C@H]1C(=O)N1CCN(c2ccccc2)CC1`, the IC50 in series [1] was 35 nM; in [2], 843 nM; on Interstitial collagenase, greater than 5000 nM; against Stromelysin-1, greater than 5000 nM; in series [3], greater than 5000 nM.

In the case of `CC(C)C(=O)N(C)C1CN[C@H](C(=O)N2CC[C@H](c3ccccc3)C2)[C@@H](C(=O)NO)C1` (some centres undefined), the concentration for half-maximal inhibition (IC50) was found to be 138 nM in series [1] and 502 nM in series [2].

As to `COC(=O)N1C[C@@H](OC(=O)N2CCCC2)C[C@H](C(=O)NO)[C@H]1C(=O)N1CCN(c2ccccc2)CC1`, the half-inhibitory concentration (IC50) was 20 nM in series [1]; 613 nM in series [2]; greater than 5000 nM at Interstitial collagenase; greater than 5000 nM on Stromelysin-1; greater than 5000 nM in [3].

Take `O=C(NO)[C@H]1C[C@H](OC(=O)N2CCCC2)CN[C@@H]1C(=O)N1CCC(c2ccccc2)CC1`: the IC50 in series [1] was 99 nM; in series [2] it was greater than 2000 nM; at Interstitial collagenase it was greater than 5000 nM; against Stromelysin-1, greater than 5000 nM; in [3], greater than 5000 nM.

Consider `O=C(NO)[C@H]1C[C@H](OC(=O)N2CCCC2)CN[C@@H]1C(=O)N1CC=C(c2ccccc2)C1`, for which the IC50 was 60 nM in [1], greater than 5000 nM on Interstitial collagenase, greater than 5000 nM against Stromelysin-1 and greater than 5000 nM in [3].

With `O=C(NO)[C@H]1C[C@@H](OC(=O)N2CCCC2)CN[C@@H]1C(=O)N1CC=C(c2ccccc2)CC1`, the IC50 in series [1] was 78 nM; in [2], less than 5 nM.

For the compound `CN1C[C@@H](OC(=O)N2CCC2)C[C@H](C(=O)NO)[C@H]1C(=O)N1CCN(c2ccccc2)CC1`, the IC50 was 20 nM in series [1]; 432 nM in [2]; greater than 5000 nM against Interstitial collagenase; greater than 5000 nM at Stromelysin-1; greater than 5000 nM in series [3].

Consider `CN1C[C@@H](OC(=O)N2CCCCC2)C[C@H](C(=O)NO)[C@H]1C(=O)N1CCN(c2ccccc2)CC1`, for which the IC50 in [1] is 9.6 nM; in series [2], 344 nM; at Interstitial collagenase it was greater than 5000 nM; against Stromelysin-1 it was greater than 5000 nM; in series [3], greater than 5000 nM. Also, in series [4], the Papp is 0.9 ×10⁻⁶ cm/s. Also, the CL in series [5] came out at 9.67 mL/min/kg.

Consider `O=C(NO)[C@H]1CC(CC(=O)N2CCCC2)CN[C@@H]1C(=O)N1CC=C(c2ccccc2)CC1` (some centres undefined), for which the concentration for half-maximal inhibition (IC50) in series [1] was 17 nM; in series [2], less than 5 nM.

`O=C(NO)[C@H]1CC2(CC2)CN[C@@H]1C(=O)N1CC=C(c2ccccc2)CC1`: in series [2], the concentration for half-maximal inhibition (IC50) is less than 5 nM.

Consider `CC(C)C(=O)N(C)C1CN[C@H](C(=O)N2CC=C(c3ccccc3)CC2)[C@@H](C(=O)NO)C1` (some centres undefined), for which the concentration for half-maximal inhibition (IC50) in series [1] is 23 nM; in series [2], 11 nM.

As to `O=C(NO)[C@H]1C[C@H](OC(=O)N2CCCC2)CN[C@@H]1C(=O)N1CCN(c2ccccc2)CC1`, the IC50 is 11 nM in series [1]; 235 nM in series [2]; greater than 5000 nM at Interstitial collagenase; greater than 5000 nM on Stromelysin-1; greater than 5000 nM in series [3].

On to `CC(C)OC(=O)N(C)C1CN[C@H](C(=O)N2CC=C(c3ccccc3)CC2)[C@@H](C(=O)NO)C1` (some centres undefined), for which the concentration for half-maximal inhibition (IC50) in series [1] was 11 nM; in [2], less than 5 nM.

`NCCCCNC(=O)CC1CN[C@H](C(=O)N2CCC(c3ccccc3)C2)[C@@H](C(=O)NO)C1` (some centres undefined): the figures for the half-inhibitory concentration (IC50) in series [1] and in series [2] were 161 nM and 1660 nM, respectively.

With `CN1C[C@@H](OC(=O)N2CCCCCCC2)C[C@H](C(=O)NO)[C@H]1C(=O)N1CCN(c2ccccc2)CC1`, the half-maximal inhibitory concentration (IC50) was 26 nM in series [1]; 1470 nM in series [2]; greater than 5000 nM on Interstitial collagenase; greater than 5000 nM on Stromelysin-1; greater than 5000 nM in [3]. The AUC with Mus musculus is reported as 323 nM/L.hr. For the same compound, the half-life in series [6] was 52.8 min.

For the compound `O=C(NO)[C@H]1CC(OC(=O)N2CCCC2)CN[C@@H]1C(=O)N1CC[C@H](c2ccccc2)C1` (some centres undefined), the IC50 in series [1] is 83 nM; in [2], greater than 2000 nM; against Interstitial collagenase it was greater than 5000 nM; against Stromelysin-1, greater than 5000 nM; in [3], greater than 5000 nM.

For the compound `CN(C(=O)c1ccccc1)C1CN[C@H](C(=O)N2CC[C@H](c3ccccc3)C2)[C@@H](C(=O)NO)C1` (some centres undefined), the half-maximal inhibitory concentration (IC50) in [1] stood at 84 nM; in series [2] it was 210 nM.

For the compound `CN1C[C@@H](OC(=O)N2CC=CC2)C[C@H](C(=O)NO)[C@H]1C(=O)N1CCN(c2ccccc2)CC1`, the 50% inhibitory concentration (IC50) in series [1] was 30 nM; in series [2], 581 nM; against Interstitial collagenase, greater than 5000 nM; on Stromelysin-1 it was greater than 5000 nM; in series [3], greater than 5000 nM.
